Several values for one entry are separate records, joined by “and”; a condition that tells them apart may be missing. Equal values may be shown once. Entries after “also recorded” stand apart in the source; their conditions may differ.
How the values were obtained:
[1] = system: liver fibrosis in patients with advanced PBC; assay: Paired liver biopsy histology; type: in vivo, human
Outline: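 Paired liver biopsies were taken at screening (baseline) and within 2 weeks of the final dose of the 12-cycle iv regimen (280 or 380 mg/m2/4 hours, twice weekly). Sections were stained with Masson's trichrome, H&E and Sirius red. Three independent central pathologists scored the slides blinded, using Knodell and Ishak modified HAI for grade and fibrosis stage. Analysis was descriptive.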

[2] = Plasma pharmacokinetics of OP-724 and C-82 after OP-724 infusion; type: in vivo, human; conditions: for OP-724 AUC0-24h / OP-724 Cmax / OP-724 Tmax / OP-724 T1/2: plasma
Outline: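 A single iv dose of 280 or 380 mg/m2 was infused over 4 hours. Blood was drawn predose, at 30 min and 1, 2 and 4 hours after dosing, then 1, 5 and 20 hours after the infusion ended. Plasma parent and metabolite C-82 were quantified. […] Values are mean±SD.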

[3] = system: P300/β-catenin signalling; conditions: ref 20 23; cited from earlier work
[4] = system: patients with advanced PBC; assay: Liver stiffness; type: in vivo, human
Outline: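 Patients aged 20–74 years with PBC and Scheuer stage III or higher fibrosis on screening biopsy received iv OP-724 at 280 or 380 mg/m2 over 4 hours, twice weekly for 12 cycles. Liver stiffness was measured by FibroScan, and the Child-Pugh score, MELD score and Enhanced Liver Fibrosis score were determined. Prespecified change was from baseline to 12 weeks. Analysis was descriptive, mean±SD, with no statistical testing.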

[5] = system: patients with advanced PBC; assay: Serum liver function parameters during OP-724 administration; type: in vivo, human
[6] = system: cholestatic liver fibrosis models; conditions: cited from earlier work
[7] = patient P101-01, 12 weeks, baseline 6
[8] = patient P101-02, 12 weeks, baseline 2
[9] = patient P101-02, 12 weeks, baseline 6
[10] = patient P101-04, 12 weeks, baseline 1
[11] = patient P101-07, 12 weeks, baseline 2
[12] = patient P101-07, 12 weeks, baseline 3
[13] = patient P101-08, 12 weeks, baseline 3
[14] = OP-724 280 mg/m^2/4 hours, Max, N=6
[15] = OP-724 280 mg/m^2/4 hours, Median, N=6
[16] = OP-724 280 mg/m^2/4 hours, Min, N=6
[17] = single OP-724 iv infusion 280 mg/m^2/4 hours, Mean, N=6
[18] = single OP-724 iv infusion 380 mg/m^2/4 hours, Mean, N=1
[19] = before and after administration
[20] = patient P101-07, 12 weeks, baseline 5
[21] = patient P101-08, 12 weeks, baseline 6

C[C@H]1[C@H]2N(C(=O)CN(C)N2C(=O)NCc2ccccc2)[C@@H](Cc2ccc(OP(=O)(O)O)cc2)C(=O)N1Cc1cccc2cccnc12 [OP-724]
patients with a decrease in the fibrosis stage by 1 or more ([1]; paired biopsies, baseline vs 12 weeks, 2/5 patients): 40%
patients with a decrease (improvement) in the mHAI score ([1]; paired biopsies, baseline vs 12 weeks, 3/5 patients): 60%
patients with a decrease in the CPA ([1]; paired biopsies, baseline vs 12 weeks, three of five patients): 60%
Modified HAI score: Confluent necrosis ([1]; patient P101-01, 12 weeks, baseline 0): 0
Modified HAI score: Lobular inflammation ([1]; patient P101-01, 12 weeks, baseline 1): 1
Modified HAI score: Interface hepatitis ([1]; patient P101-01, 12 weeks, baseline 2): 2
Modified HAI score: Portal inflammation ([1]; patient P101-01, 12 weeks, baseline 3): 3
Modified HAI score: Stage ([1]; patient P101-01, 12 weeks, baseline 4): 3
Modified HAI score: HAI score [1, 7]: 6
Collagen proportional area, Sirius red positive area ([1]; patient P101-01, 12 weeks, baseline 7.8010627): 2.739%
Modified HAI score: Confluent necrosis ([1]; patient P101-02, 12 weeks, baseline 0): 0
Modified HAI score: Interface hepatitis [1, 8]: 1
Modified HAI score: Lobular inflammation [1, 8]: 1
Modified HAI score: Portal inflammation [1, 8]: 1
Collagen proportional area, Sirius red positive area ([1]; patient P101-02, 12 weeks, baseline 4.9477138): 3.714%
Modified HAI score: Stage ([1]; patient P101-02, 12 weeks, baseline 5): 5
Modified HAI score: HAI score [1, 9]: 3
Modified HAI score: Confluent necrosis ([1]; patient P101-04, 12 weeks, baseline 0): 1
Modified HAI score: Lobular inflammation [1, 10]: 2
Modified HAI score: Portal inflammation [1, 10]: 3
Modified HAI score: Interface hepatitis ([1]; patient P101-04, 12 weeks, baseline 2): 3
Modified HAI score: Stage ([1]; patient P101-04, 12 weeks, baseline 3): 5
Modified HAI score: HAI score ([1]; patient P101-04, 12 weeks, baseline 4): 9
Collagen proportional area, Sirius red positive area ([1]; patient P101-04, 12 weeks, baseline 6.8891091): 7.584%
Modified HAI score: Confluent necrosis [1, 11]: 0
Modified HAI score: Interface hepatitis [1, 11]: 2
Modified HAI score: Lobular inflammation [1, 12]: 2
Modified HAI score: Portal inflammation [1, 12]: 2
Modified HAI score: Stage [1, 12]: 3
Collagen proportional area, Sirius red positive area ([1]; patient P101-07, 12 weeks, baseline 3.8731926): 3.646%
Modified HAI score: HAI score ([1]; patient P101-07, 12 weeks, baseline 10): 6
Modified HAI score: Confluent necrosis [1, 13]: 0
Modified HAI score: Lobular inflammation [1, 13]: 3
Modified HAI score: Portal inflammation [1, 13]: 2
Modified HAI score: Interface hepatitis ([1]; patient P101-08, 12 weeks, baseline 4): 1
Modified HAI score: Stage ([1]; patient P101-08, 12 weeks, baseline 5): 2
Collagen proportional area, Sirius red positive area ([1]; patient P101-08, 12 weeks, baseline 7.7587483): 3.484%
Modified HAI score: HAI score ([1]; patient P101-08, 12 weeks, baseline 13): 6
septal thickness in liver parenchyma, Masson's trichrome staining ([1]; patients P101-01 and P101-08, after OP-724 administration): reduction in septal thickness
OP-724 AUC0-24h [2, 14]: 9210 ng･h/mL
OP-724 Cmax [2, 14]: 2.46 µg/mL
OP-724 Tmax [2, 14]: 4 h
OP-724 AUC0-24h [2, 15]: 6340 ng･h/mL
OP-724 Cmax [2, 15]: 2 µg/mL
OP-724 Tmax [2, 15]: 2 h
OP-724 AUC0-24h [2, 16]: 3880 ng･h/mL
OP-724 Cmax [2, 16]: 1.08 µg/mL
OP-724 Tmax [2, 16]: 0.5 h
OP-724 T1/2 ([2]; single OP-724 iv infusion 280 mg/m^2/4 hours, Mean, N=4): 0.438 h
OP-724 AUC0-24h [2, 17]: 6420±1910 ng･h/mL and 6420 ng･h/mL
OP-724 Cmax [2, 17]: 1.85 µg/mL
OP-724 Tmax [2, 17]: 1.9 h
OP-724 AUC0-24h [2, 18]: 10.2 µg·h/mL
OP-724 Cmax [2, 18]: 3.98 µg/mL
OP-724 T1/2 [2, 18]: 0.497 h
OP-724 Tmax [2, 18]: 1 h
time after initiating administration at which plasma OP-724 reached Cmax ([2]; single dose, all patients): 0.5 to 4 h
inhibition of P300/β-catenin signalling [3]: does not inhibit
change in mean CP score ([4]; 12 weeks after administration): no changes
change in mean MELD score ([4]; 12 weeks after administration): no changes
change in Enhanced Liver Fibrosis score [4, 19]: no significant change
change in liver stiffness by FibroScan [4, 19]: no significant change
ELF score ([4]; patient P101-01, 12 weeks, baseline 1.2): 0.9
Child-Pugh score [4, 7]: 7
FibroScan ([4]; patient P101-01, 12 weeks, baseline 9.1): 8.9 kPa
MELD score ([4]; patient P101-01, 12 weeks, baseline 15): 15
ELF score ([4]; patient P101-02, 12 weeks, baseline 0.78): 0.24
MELD score [4, 8]: 2
Child-Pugh score [4, 9]: 6
FibroScan ([4]; patient P101-02, 12 weeks, baseline 40.3): 33.8 kPa
ELF score ([4]; patient P101-04, 12 weeks, baseline 2.46): 3.16
MELD score ([4]; patient P101-04, 12 weeks, baseline 6): 8
Child-Pugh score ([4]; patient P101-04, 12 weeks, baseline 7): 7
FibroScan ([4]; patient P101-04, 12 weeks, baseline 26.3): 23.6 kPa
Child-Pugh score [4, 20]: 5
MELD score [4, 20]: 5
FibroScan ([4]; patient P101-07, 12 weeks, baseline 11.6): 9.2 kPa
ELF score ([4]; patient P101-07, 12 weeks, baseline −0.1): −0.07
ELF score ([4]; patient P101-08, 12 weeks, baseline 0.96): 1.48
Child-Pugh score [4, 21]: 6
MELD score [4, 21]: 6
FibroScan ([4]; patient P101-08, 12 weeks, baseline 22.3): 36.3 kPa
serum ALP and GGT levels ([5]; 5, 9, 12 and 16 weeks vs baseline): did not show a tendency to decrease
patients whose abnormally high baseline total bile acid values decreased ([5]; 12 weeks, of five patients with baseline and 12-week data): four
serum total bile acid level ([5]; during OP-724 administration, no significant difference): downward trend; also recorded: tendency to decrease
increase in the albumin level ([5]; this study): this tendency was not observed
antifibrotic effect [6]: exerts an antifibrotic effect
